PG9 binder: binds the HIV-1 gp120 antibody PG9; TR-FRET gp120-PG9 antibody binding; AID 624416; inhibition, % at 6.7 µM; actives 0.43% (n = 360,000); in the data active = inhibition above about 8.5%
MC4R ag barr: human MC4R agonism via beta-arrestin | actives 0.98% (n = 360,000) | AID 540308 | activation, % at 8.9 µM | P32245 | U2OS MC4R beta-arrestin complementation, luminescence; percent of melanotan II response, DMSO zero;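 active = activation above a per-plate cutoff, the mean activation of sample wells on that plate plus 3 SD, cut at about 8% in these data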
Target sequence (P32245 whole entry, looked up): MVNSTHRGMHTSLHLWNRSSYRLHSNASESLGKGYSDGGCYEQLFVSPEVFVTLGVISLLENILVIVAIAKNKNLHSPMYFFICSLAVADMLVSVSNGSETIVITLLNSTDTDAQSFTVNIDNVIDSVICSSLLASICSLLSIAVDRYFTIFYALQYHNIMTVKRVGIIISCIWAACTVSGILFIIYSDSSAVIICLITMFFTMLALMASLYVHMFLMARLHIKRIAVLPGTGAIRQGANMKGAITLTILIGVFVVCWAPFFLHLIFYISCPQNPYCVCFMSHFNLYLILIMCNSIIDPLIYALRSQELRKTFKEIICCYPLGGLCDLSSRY
MC4R antag cAMP: blocks human MC4R cAMP signaling | AID 540295 | inhibition, % at 6.5 µM | actives 0.48% (n = 360,000) | P32245 | MC4R-expressing cells, MTII-stimulated cAMP, LANCE TR-FRET;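 active = inhibition above its plate's cutoff, the mean of tested wells on that plate plus 3 SD, cut at about 29% in these data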
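Test system: U2OS cells stably expressing human melanocortin 4 receptor (MC4R); also added: Melanotan II challenge; compound: 6.5 µM single dose; timing: 30-min compound preincubation, 1-h Melanotan II challenge, 1-h detection, room temperature; signal: Eu-cAMP/anti-cAMP TR-FRET, emission 671 nm; repeats: one well per compound, no replicates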
NR1D1 modulator: Rev-erb alpha (human) modulation | P20393 | Rev-erbα–FITC-DNA binding, fluorescence polarization, 90 min | activity, % at 10 µM | actives 0.79% (n = 370,000) | AID 1259318;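 active = activity above about 14%, limit read from the data; passing the limit was not always enough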
NR2E3 ag-1: NR2E3 (human) agonism; GST-NR2E3/biotin-RetCOR TR-FRET, 1536-well; inhibition of corepressor binding, % at 4.78 µM; actives 0.12% (n = 320,000);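 active = percent inhibition above the cutoff of mean plus 3 SD of all tested compounds, set per screening campaign, cut at about 20% in these data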
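System: GST-NR2E3 and biotin-RetCOR proteins; probe or stimulus: 7 nM biotin-RetCOR; doses: compound at 4.8 µM, single dose; schedule: Compound–protein incubation for 5 h at 4 °C; detection: time-resolved FRET; read-out: percent inhibition; controls: biotin wells as high control, 0.6% DMSO wells as low control; format: 1536-well plates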
NR2E3 ag-2: agonists of human NR2E3 nuclear receptor | Q9Y5X4 | CHO-S Gal4-NCOR/VP16-NR2E3 two-hybrid, luciferase | inhibition of corepressor binding, % at 3.98 µM | actives 0.35% (n = 360,000) | AID 602229;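 active = inhibition above the mean of all tested compounds plus 3 SD, cut at about 70% in these data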;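 note: higher means lower luciferase signal from less NR2E3 corepressor binding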
U2OS cAMP counter: counter-screen for MC4R antagonists: nonselective cAMP signaling inhibitors; actives 26% (n = 1,600); shares compounds with MC4R antag cAMP; AID 602193; inhibition, % at 6.5 µM; parental U2OS, forskolin cAMP, LANCE TR-FRET;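 active = mean inhibition over triplicates above the low-control well mean plus 3 SD, set per campaign, cut at about 13% in these data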;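 note: signal is single emission at 671 nm which falls as cellular cAMP rises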
MC4R antag conf: human MC4R cAMP antagonism confirmation. MC4R-expressing cells, MTII-stimulated cAMP, TR-FRET. actives 27% (n = 1,600). inhibition, % at 6.5 µM. shares compounds with MC4R antag cAMP; in the data active = inhibition above about 29%
Numbers stand for hits; i = inactive; nt = not tested or not shown. Most compounds without a hit are left out; they make up all but 2.7% or so of the library.

SMILES	PG9 binder	MC4R ag barr	MC4R antag cAMP	NR1D1 modulator	NR2E3 ag-1	NR2E3 ag-2	U2OS cAMP counter	MC4R antag conf
C[C@@H]1CN([C@H](C)CO)C(=O)CCCn2nncc2CO[C@H]1CN(C)Cc1ccc(C(F)(F)F)cc1	i	i	31.3	i	nt	i	i	i
Cc1onc(-c2ccccc2)c1C(=O)Nc1ccccc1N1CCOCC1	i	i	i	i	i	i	nt	nt
O=C(CSc1nnc2ccc(-c3ccccn3)nn12)Nc1ccc(F)cc1	i	i	i	i	nt	i	nt	nt
Cc1noc(C)c1S(=O)(=O)N1CCCc2nc(-c3ccccc3)ccc21	i	nt	nt	i	nt	nt	nt	nt
Cc1ccc(-c2nc(CS(=O)CC(=O)NCCN3CCOCC3)c(C)o2)cc1 (centres undefined)	i	i	i	i	i	i	nt	nt
COC(=O)COc1ccc(S(=O)(=O)N2CCN(c3ccccc3)CC2)cc1	i	i	50	i	i	i	14	i
COc1ccc(N=Nc2cc(C)ccc2O)cc1	i	i	i	i	i	i	nt	nt
Cn1c(=O)[nH]c(=O)c2c1nc(NCCCO)n2Cc1ccc(F)cc1	i	i	i	i	i	i	nt	nt
Cc1cc(C)nc(NS(=O)(=O)c2ccc(NC(=O)Cc3ccccc3)cc2)n1	i	i	35.0	i	i	i	i	i
CC1=Nc2ccc(C)cc2/C1=C/c1c(N)n2c(S(=O)(=O)C(C)C)nsc2nc1=O	i	i	33	i	nt	i	i	i
CCOC(=O)C1=C(C)n2c(s/c(=C/c3cccc([N+](=O)[O-])c3)c2=O)=NC1c1ccc(O)c(OC)c1 (centres undefined)	i	i	i	i	i	i	nt	nt
Cc1cc(C)n(-c2nc(N(c3ccccc3)c3ccccc3)nc(-n3nc(C)cc3C)n2)n1	nt	i	61.8	nt	i	i	i	i
C/C(=N\NC(=O)c1ccc(Cl)c(Cl)c1)c1ccccn1	i	i	29.2	i	nt	i	19.6	i
Cc1ccc(CNC(=O)COC(=O)Cn2nc(C)c([N+](=O)[O-])c2C)cc1	i	i	46	i	i	i	i	31
CN(CC(=O)Nc1cccc(F)c1)C(=O)CCCc1c[nH]c2ccccc12	i	i	i	i	i	i	nt	nt
O=C(NCCCO)C(=O)NCc1ccccn1	i	i	30.0	i	i	i	i	i
C=CCNc1nc(C(=O)OCC(=O)c2ccc(F)cc2)cs1	i	i	i	i	i	i	nt	nt
COc1ccc(-c2ccc([C@H]3[C@@H]4C=CCC[C@@]4(C)C(=O)N3Cc3ccccc3)c(F)c2)cc1	i	i	i	i	i	i	nt	nt
O=[N+]([O-])c1cccc(C=NN2CCCCCC2)c1	i	i	i	i	nt	i	nt	nt
S=c1[nH]nc(C2CCCCC2)n1/N=C/C=C/c1ccccc1	i	i	i	i	i	i	nt	nt
O=C1C2C(c3ccccc3)(C(=O)N1c1ccc(Cl)cc1)C2(c1ccccc1)c1ccccc1 (centres undefined)	i	i	38.0	i	i	i	i	i
COc1ccc(N(C(=O)CCl)C(C(=O)NCCc2ccccc2)c2cccs2)cc1Cl (centres undefined)	i	20.9	34.5	i	i	i	i	37.2
N#Cc1c(N2CCN(C(=O)c3ccco3)CC2)nc(-c2ccccc2)c2c1CCCC2	i	i	34.3	i	i	i	i	43.3
COc1ccc(-n2cccc2/C=C2\C(=N)N3N=C(C(C)C)SC3=NC2=O)cc1	i	i	46.6	i	i	i	i	i
O=C(COC(=O)Cc1ccc([N+](=O)[O-])cc1)NCc1ccc2c(c1)OCO2	i	i	i	i	nt	i	nt	nt
SMILES	PG9 binder	MC4R ag barr	MC4R antag cAMP	NR1D1 modulator	NR2E3 ag-1	NR2E3 ag-2	U2OS cAMP counter	MC4R antag conf
Cc1cc(NS(=O)(=O)c2ccc(NC(=O)c3oc4ccccc4c3C)cc2)no1	i	i	29.0	i	i	i	i	i
CC(=O)Nc1cccc(OCC(O)Cn2c(C)nc3ccccc32)c1 (centres undefined)	i	i	i	i	i	i	nt	nt
COc1ccc(C(=O)SC2=NCCS2)cc1	i	i	i	i	i	i	nt	nt
COc1cccc(NC(=O)c2cc3ccccc3oc2=O)c1	i	i	i	i	i	i	nt	nt
C=CCNC(=O)CCCCC(=O)NCC=C	i	i	i	i	i	i	nt	nt
CC(C)(C)C1CCc2c(sc(NC(=O)C3CC=CCC3C(=O)O)c2C#N)C1 (centres undefined)	i	i	29	i	i	i	i	i
COc1ccc(NC(=O)N2CCN(c3nc4ccccc4n3C(C)C)CC2)cc1	i	i	30.2	i	i	i	i	i
COC(=O)COc1ccc(S(=O)(=O)N2CCN(c3ccccc3F)CC2)cc1	i	i	42	i	i	i	14	33
COc1cc(-c2nnc(Sc3ccc(C(F)(F)F)cc3[N+](=O)[O-])o2)cc(OC)c1OC	i	i	29	i	i	i	i	i
CC(NC(=O)c1ccc(OC2CCN(Cc3ccccn3)CC2)cc1)c1nccs1 (centres undefined)	i	i	28.9	i	i	i	i	i
O=C(Nc1cccc(NC(=O)c2ccc(Br)o2)c1)c1ccccc1	i	i	34.4	i	nt	i	i	i
COc1cc(/C=N/NC(=O)c2ccccc2O)ccc1OCC(=O)Nc1ccccc1	i	i	i	i	i	i	nt	nt
COc1ccc(C(=O)/C=C/C(=O)N(CC(=O)NC2CCCCC2)Cc2cccs2)c(O)c1	i	i	31.8	i	i	i	i	i
Cc1ccc(CC(=O)NC2CCN(C)CC2)cc1	i	i	i	i	i	i	nt	nt
CC(C)C[C@@H](CN1CCC[C@H]1CN1C(=O)C(=O)NC[C@@H]1Cc1ccccc1)N1C[C@H](Cc2ccccc2)N(CC2CCCCC2)C(=O)C1=O	i	nt	nt	i	nt	i	nt	nt
COc1ccccc1-c1c(C)oc2cc(OCC(=O)OCc3ccccc3)ccc2c1=O	i	i	36.6	i	i	i	14.4	37.8
Cc1nnc(N2CCCCC2)c2ccccc12	i	i	i	i	i	i	nt	nt
CCN(CC)S(=O)(=O)c1ccc(OC)c(NC(=O)COc2ccccc2[N+](=O)[O-])c1	i	i	i	i	i	i	nt	nt
Cc1ccc(NC(=S)Nc2cccc(-c3n[nH]c(=S)o3)c2)cc1	i	i	37	i	i	i	i	i
COc1ccc(-c2cnc3c(NC=O)cc(-c4ccc(S(C)(=O)=O)cc4)cn23)cc1OC	i	i	i	i	nt	i	nt	nt
CCN(CC)S(=O)(=O)c1ccc(C(=O)Nc2cccc(C)c2)cc1	i	i	i	i	i	i	nt	nt

Assay outcomes from PubChem.
